Results as given in ChEMBL document CHEMBL3352008, “Dualsteric muscarinic antagonists--orthosteric binding pose controls allosteric subtype selectivity” (J Med Chem, 2014).
Positions count from the first letter of the chain named. Active and inactive are the calls of the source. The rule behind the calls is not given here.

Columns and labels:
Format in all cases: cell-based
[1] = molecular target: Muscarinic acetylcholine receptor M2 (Homo sapiens, UniProt P08172, T423H/Y177Q); experiment: (§1) Displacement of [3H]-NMS from human muscarinic M2 Y177Q/T423H mutant expressed in Flp-In-CHO cells by liquid scintillation counting
Method in brief: (§2)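 Separated by rapid filtration, counted by liquid scintillation. Means ± SEM of 3−4 independent experiments in triplicate; unpaired two-tailed t test versus wild type.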

[2] = molecular target: Muscarinic acetylcholine receptor M2 (Homo sapiens, UniProt P08172, Y104A); experiment: (§3) Displacement of [3H]-NMS from human muscarinic M2 Y104A mutant expressed in Flp-In-CHO cells by liquid scintillation counting
Method in brief: (§4)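 Bound separated either by rapid filtration or, in some cases, by centrifugation at 21000g, 15 °C, 20 min. Pellet washed once, resuspended, counted by liquid scintillation. Triplicate determinations.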

[3] = molecular target: Muscarinic acetylcholine receptor M2 (Homo sapiens, UniProt P08172, Y177Q); experiment: (§5) Displacement of [3H]-NMS from human muscarinic M2 Y177Q mutant expressed in Flp-In-CHO cells by liquid scintillation counting; method in brief: as §2
[4] = molecular target: T1, Muscarinic acetylcholine receptor M2 (Homo sapiens, UniProt P08172); experiment: (§6) Displacement of [3H]-NMS from wild-type human muscarinic M2 receptor expressed in Flp-In-CHO cells by liquid scintillation counting; method in brief: as §2
T1 sequence (P08172 whole entry): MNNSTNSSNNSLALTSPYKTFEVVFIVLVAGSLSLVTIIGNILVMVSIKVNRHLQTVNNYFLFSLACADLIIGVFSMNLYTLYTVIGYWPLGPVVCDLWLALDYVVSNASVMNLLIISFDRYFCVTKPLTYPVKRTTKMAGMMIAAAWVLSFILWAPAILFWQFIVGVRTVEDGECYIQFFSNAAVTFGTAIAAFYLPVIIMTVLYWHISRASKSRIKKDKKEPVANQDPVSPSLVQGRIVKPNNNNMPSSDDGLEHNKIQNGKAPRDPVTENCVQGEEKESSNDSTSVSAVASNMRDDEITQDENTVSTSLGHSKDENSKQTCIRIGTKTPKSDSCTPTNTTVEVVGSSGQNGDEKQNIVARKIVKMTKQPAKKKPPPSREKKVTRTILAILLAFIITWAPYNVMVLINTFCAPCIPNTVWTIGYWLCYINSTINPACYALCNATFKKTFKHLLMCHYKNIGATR

[5] = molecular target: T2, Muscarinic acetylcholine receptor M5 (Homo sapiens, UniProt P08912); experiment: (§7) Displacement of [3H]-NMS from wild-type human muscarinic M5 receptor expressed in CHO-K1 cells by liquid scintillation counting; method in brief: as §2
T2 sequence (P08912 whole entry): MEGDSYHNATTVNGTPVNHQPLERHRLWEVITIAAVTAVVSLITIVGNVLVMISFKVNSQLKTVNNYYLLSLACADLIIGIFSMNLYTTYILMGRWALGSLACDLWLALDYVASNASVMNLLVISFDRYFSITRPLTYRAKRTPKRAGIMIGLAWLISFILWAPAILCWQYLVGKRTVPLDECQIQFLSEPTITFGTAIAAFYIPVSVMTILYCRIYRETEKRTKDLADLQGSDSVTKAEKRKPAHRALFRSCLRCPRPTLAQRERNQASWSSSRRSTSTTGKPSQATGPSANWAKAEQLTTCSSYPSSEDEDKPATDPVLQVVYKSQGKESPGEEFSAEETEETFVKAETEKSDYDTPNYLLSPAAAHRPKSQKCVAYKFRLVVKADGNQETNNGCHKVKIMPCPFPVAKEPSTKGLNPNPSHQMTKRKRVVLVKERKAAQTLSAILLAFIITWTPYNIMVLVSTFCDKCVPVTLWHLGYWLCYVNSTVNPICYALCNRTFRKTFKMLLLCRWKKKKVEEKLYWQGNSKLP

[6] = molecular target: Muscarinic acetylcholine receptor M2 (Homo sapiens, UniProt P08172, W422A); experiment: Displacement of [3H]-NMS from human muscarinic M2 W422A mutant expressed in Flp-In-CHO cells by liquid scintillation counting; method in brief: as §2
[7] = system: T3, Muscarinic acetylcholine receptor M2 (Homo sapiens), P08172 [Y177Q,T423H]; experiment: as §1; method in brief: as §2
T3 sequence (whole entry): T1 sequence (P08172 whole entry) with Y177Q, T423H

[8] = system: T4, Muscarinic acetylcholine receptor M2 (Homo sapiens), P08172 [Y104A]; experiment: as §3; method in brief: as §4
T4 sequence (whole entry): T1 sequence (P08172 whole entry) with Y104A

[9] = molecular target: T5, Muscarinic acetylcholine receptor M2 (Homo sapiens) (UniProt P08172); experiment: as §6; method in brief: as §2
T5 sequence (whole entry): T1 sequence (P08172 whole entry)

[10] = molecular target: T6, Muscarinic acetylcholine receptor M5 (Homo sapiens) (UniProt P08912); experiment: as §7; method in brief: as §2
T6 sequence (whole entry): T2 sequence (P08912 whole entry)

[11] = molecular target: T5, Muscarinic acetylcholine receptor M2 (Homo sapiens); experiment: Antagonist activity at wild-type human muscarinic M2 receptor expressed in Flp-In-CHO cells assessed as inhibition of acetylcholine-induced effect at 0.01 to 100 uM by time-course assay
Method in brief: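 Label-free dynamic mass redistribution (Epic reader) in Flp-In-CHO cells stably expressing hM2, seeded at 12500 cells/well and grown 20 h at 37 °C to confluence. Cells washed and rested 2 h at 28 °C in HBSS with 20 mM HEPES, pH 7.0. DMR signal induced by a maximally effective acetylcholine concentration, antagonist then added and response followed over time. Representative experiment, n = 4, repeated at least twice on separate days.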

[12] = system: T7, Muscarinic acetylcholine receptor M2 (Homo sapiens), P08172 [Y177Q]; experiment: as §5; method in brief: as §2
T7 sequence (whole entry): T1 sequence (P08172 whole entry) with Y177Q

[13] = molecular target: T5, Muscarinic acetylcholine receptor M2 (Homo sapiens); experiment: Antagonist activity at wild-type human muscarinic M2 receptor expressed in Flp-In-CHO cells assessed as inhibition of acetylcholine-induced effect at 0.1 to 100 uM by time-course assay
Method in brief: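 DMR (label-free optical) in Flp-In-CHO cells stably expressing hM2, seeded 12500 cells/well, grown 20 h at 37 °C. Washed, rested 2 h at 28 °C in HBSS + 20 mM HEPES pH 7.0. Acetylcholine at maximally effective concentration, then antagonist; responses monitored 1 h. Representative experiment, n = 4, repeated at least twice on separate days.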

[14] = molecular target: T5, Muscarinic acetylcholine receptor M2 (Homo sapiens); experiment: Antagonist activity at wild-type human muscarinic M2 receptor expressed in Flp-In-CHO cells assessed as inhibition of acetylcholine-induced effect at 100 uM in absence of atropine by time-course assay

Muscarinic acetylcholine receptor M2 (Homo sapiens, UniProt P08172, T423H/Y177Q), sequence (P08172 whole entry Y177Q/T423H): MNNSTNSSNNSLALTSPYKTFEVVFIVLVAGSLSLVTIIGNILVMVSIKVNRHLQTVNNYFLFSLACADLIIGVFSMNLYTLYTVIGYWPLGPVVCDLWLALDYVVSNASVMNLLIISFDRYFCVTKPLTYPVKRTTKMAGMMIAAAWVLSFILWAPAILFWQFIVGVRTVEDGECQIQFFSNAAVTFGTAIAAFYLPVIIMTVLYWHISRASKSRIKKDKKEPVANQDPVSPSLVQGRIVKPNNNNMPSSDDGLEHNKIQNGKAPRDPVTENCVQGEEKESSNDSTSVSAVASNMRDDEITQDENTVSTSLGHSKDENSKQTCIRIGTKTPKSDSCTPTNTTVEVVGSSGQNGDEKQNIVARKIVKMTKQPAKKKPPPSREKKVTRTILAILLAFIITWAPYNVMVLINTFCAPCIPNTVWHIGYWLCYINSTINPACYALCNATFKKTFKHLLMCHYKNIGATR
Muscarinic acetylcholine receptor M2 (Homo sapiens, UniProt P08172, Y104A), sequence (P08172 whole entry Y104A): as the sequence (P08172 whole entry Y177Q/T423H) above, with Y104A, Q177Y, H423T counted along it
Muscarinic acetylcholine receptor M2 (Homo sapiens, UniProt P08172, W422A), sequence (P08172 whole entry W422A): as the sequence (P08172 whole entry Y177Q/T423H) above, with Q177Y, W422A, H423T counted along it
Muscarinic acetylcholine receptor M2 (Homo sapiens, UniProt P08172, Y177Q), sequence (P08172 whole entry Y177Q): as the sequence (P08172 whole entry Y177Q/T423H) above, with H423T counted along it

CC(C)(CN1C(=O)c2cccc3cccc(c23)C1=O)C[N+](C)(C)CCCCCC[N+]1(C)[C@@H]2C[C@H](OC(=O)[C@H](CO)c3ccccc3)C[C@H]1[C@@H]1O[C@@H]12 (stereo not given in full) gave a Ki [1] of 3.31 nM, a Ki [2] of 132 nM and a Ki [3] of 8.91 nM. It also gave a Ki [4] of 6.17 nM, a Ki [5] of 5.5 nM and a Ki [6] of 6.46 nM.

Work on C[N+](C)(C)CCCCCC[N+]1(C)[C@@H]2C[C@H](OC(=O)[C@H](CO)c3ccccc3)C[C@H]1[C@@H]1O[C@@H]12 (stereo not given in full) yielded a Ki [2] of 309 nM, a Ki [4] of 47.9 nM and a Ki [5] of 20.9 nM. For the same compound, the Ki [6] was 40.7 nM.

Work on C[N+](C)(CCCCCC[N+](C)(C)CCCN1C(=O)c2ccccc2C1=O)CCCN1C(=O)c2ccccc2C1=O yielded a pKA [7] of 5.47, a pKA [8] of 6.59 and a pKA [9] of 6.55. It also gave a pKA [10] of 4.37.

Work on C[N+](C)(CC#CCOC1=NOCC1)CCCCCC[N+](C)(C)CCCN1C(=O)c2ccccc2C1=O yielded a Ki [1] of 200 nM, a Ki [2] of 204 nM and a Ki [3] of 275 nM. It also gave a Ki [4] of 91.2 nM, a Ki [5] of 30200 nM and a Ki [6] of 75.9 nM.

Work on C[N+](C)(C)CC#CCOC1=NOCC1 yielded a Ki [1] of 2.19 nM, a Ki [2] of 257 nM and a Ki [3] of 8.71 nM. For the same compound, the Ki [4] was 2.51 nM, the Ki [5] was 120 nM and the Ki [6] was 10 nM.

For CC(C)(CN1C(=O)c2cccc3cccc(c23)C1=O)C[N+](C)(C)CCCCCC[N+](C)(C)CCCN1C(=O)c2ccccc2C1=O, the pKA [7] was 5.82, the pKA [8] was 7.64 and the inhibition [11] was “Active”. It also gave a pKA [12] of 6.23, a pKA [9] of 7.7 and a pKA [10] of 5.05.

In the case of C[N+](C)(C)CCCCCC[N+](C)(C)CC#CCOC1=NOCC1, the Ki [1] is reported as 64.6 nM, the Ki [2] is reported as 1290 nM and the Ki [3] is reported as 91.2 nM. For the same compound, the Ki [5] was 3980 nM and the Ki [6] was 275 nM.

Work on C[N+](C)(CCCCCC[N+]1(C)[C@@H]2C[C@H](OC(=O)[C@H](CO)c3ccccc3)C[C@H]1[C@@H]1O[C@@H]12)CCCN1C(=O)c2ccccc2C1=O (stereo not given in full) yielded a Ki [1] of 7.08 nM, a Ki [2] of 50.1 nM and a Ki [3] of 7.08 nM. For the same compound, the Ki [4] was 8.13 nM, the Ki [5] was 17 nM and the Ki [6] was 6.92 nM.

CN1[C@@H]2CC[C@H]1CC(OC(=O)[C@H](CO)c1ccccc1)C2 (stereo not given in full) was tested, and the inhibition [11] was “Active”.

Work on C[N+]1(C)[C@@H]2CC[C@@H]1CC(OC(=O)C(CO)c1ccccc1)C2 (stereo not given in full) yielded a Ki [2] of 11 nM and a Ki [4] of 1.82 nM.

Work on C[N+](C)(C)CCCCCC[N+]1(C)[C@@H]2CC[C@@H]1CC(OC(=O)C(CO)c1ccccc1)C2 (relative stereo) yielded a Ki [1] of 18.2 nM, a Ki [2] of 151 nM and a Ki [3] of 18.6 nM. It also gave a Ki [4] of 16.2 nM, a Ki [5] of 87.1 nM and a Ki [6] of 55 nM.

In the case of CC(C)(CN1C(=O)c2cccc3cccc(c23)C1=O)C[N+](C)(C)CCCCCC[N+](C)(C)CC#CCOC1=NOCC1, the Ki [1] is reported as 26.9 nM, the Ki [2] is reported as 14.5 nM and the Ki [4] is reported as 11.5 nM. The Ki [6] was 19.5 nM.

For CN(C)CC#CCOC1=NOCC1, the Ki [4] was 100 nM.

CC(C)(CN1C(=O)c2cccc3cccc(c23)C1=O)C[N+](C)(C)CCCCCC[N+]1(C)[C@@H]2CC[C@@H]1CC(OC(=O)C(CO)c1ccccc1)C2 (relative stereo) was tested, and the Ki [1] was 2.82 nM, the Ki [2] was 61.7 nM and the inhibition [13] was “Active”. For the same compound, the Ki [3] was 8.51 nM, the Ki [4] was 2.82 nM and the inhibition [14] was “inactive”. The Ki [5] was 19.5 nM and the Ki [6] was 21.4 nM.
